Arr AP2 block = blocks beta-arrestin peptide binding to AP2 adaptin; FITC-arrestin peptide / GST-AP2 beads, flow cytometry; AP2 beta2 appendage carries R879A mutation; inhibition, % at 10 µM; 340,000 tested, 0.31% active; AID 504490;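 active = inhibition above a set limit, near 3 SD of compounds lacking own fluorescence, cut at about 54% in these data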;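 note: plate controls were DMSO wells for no effect and 5 µM unlabelled arrestin peptide for full effect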
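System: GST-AP2 R879A glutathione beads; medium: PBS, Tween 20 0.05%, BSA 0.1%; reagent: fluorescein-tagged arrestin peptide at 50 nM final; schedule: pre-incubation 12 min, peptide binding 1 h, room temperature; detection: flow cytometry, FL1 (488/535 nm); read-out: inhibition as reduced fluorescein signal on beads, percent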
ABCB6 inh MLPCN = blocks the human ABCB6 transporter. K562-ABCB6 porphyrin accumulation, flow cytometry, 1 h; stronger effect = lower value. fluorescence ratio to DMSO, % at 10 µM. 360,000 tested, 0.19% active;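 active = fluorescence ratio to DMSO below 75%, the collection mean minus 3 SD; inconclusive = too few cells collected in the well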;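 note: signal is porphyrin accumulated inside mitochondria; 100% equals median channel fluorescence of DMSO control wells; lower ratio means ABCB6 inhibition with less porphyrin fluorescence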
Target sequence (Q9NP58 whole entry, looked up): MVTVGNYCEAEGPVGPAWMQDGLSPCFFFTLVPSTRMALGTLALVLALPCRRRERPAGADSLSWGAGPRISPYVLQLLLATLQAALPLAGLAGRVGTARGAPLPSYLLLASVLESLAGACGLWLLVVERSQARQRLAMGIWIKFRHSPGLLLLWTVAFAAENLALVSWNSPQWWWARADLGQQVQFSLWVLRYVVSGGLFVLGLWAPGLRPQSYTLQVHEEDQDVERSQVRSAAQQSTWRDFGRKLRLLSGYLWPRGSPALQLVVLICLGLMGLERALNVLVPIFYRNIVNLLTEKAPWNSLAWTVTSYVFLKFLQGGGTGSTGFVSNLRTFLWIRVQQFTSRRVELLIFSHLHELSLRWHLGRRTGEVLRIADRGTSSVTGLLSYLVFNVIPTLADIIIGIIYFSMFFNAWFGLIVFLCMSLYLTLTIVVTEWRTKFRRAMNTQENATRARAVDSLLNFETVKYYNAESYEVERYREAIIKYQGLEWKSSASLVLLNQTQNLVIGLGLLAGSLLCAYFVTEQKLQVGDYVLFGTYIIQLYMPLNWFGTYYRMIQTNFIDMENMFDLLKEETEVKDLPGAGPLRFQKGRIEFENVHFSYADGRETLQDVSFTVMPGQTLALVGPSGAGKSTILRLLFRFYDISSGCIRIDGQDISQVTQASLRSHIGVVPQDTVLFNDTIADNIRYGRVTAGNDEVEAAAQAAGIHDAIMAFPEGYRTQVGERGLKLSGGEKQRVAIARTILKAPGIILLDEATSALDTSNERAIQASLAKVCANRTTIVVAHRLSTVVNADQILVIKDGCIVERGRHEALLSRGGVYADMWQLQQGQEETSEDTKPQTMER
Exocytosis inh = lytic granule exocytosis inhibition; TALL-104 LAMP-1 surface exposure, flow cytometry; cells stimulated with thapsigargin and PMA; inhibition, % at 10 µM; 360,000 tested, 0.66% active;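 active = inhibition above about 55%, limit read from the data; inconclusive = no clear call, values can overlap the other calls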
Myeloid diff 2 = promotes myeloid progenitor differentiation | calls only at 10 µM | ER-HoxA9 myeloid progenitors, lysozyme-GFP differentiation, flow cytometry | 360,000 tested, 1% active;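 active = normalized GFP-positive differentiation at or above the plate's own cutoff, the solvent-only control mean plus 3 SD; inconclusive = no clear call, values can overlap the other calls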;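 note: cells exposed to compound for four days before flow analysis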
CendR NRP1 mod = NRP-1/CendR interaction modulation. O14786. FAM-RPARPAR peptide binding to NRP-1, fluorescence polarization. inhibition, % at 25 µM. 360,000 tested, 0.85% active;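 active = inhibition or corrected inhibition above about 18%, plus a signal ratio from 0.5 to 1.5, limit read from the data, passing the limit was not always enough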
ATG4B inhibitor = inhibitors of human ATG4B cysteine protease; inhibition, % at 8.33 µM; AID 504462; Q9Y4P1; 340,000 tested, 0.51% active; ATG4B cleavage of LC3-PLA2, NBD-HPC fluorescence, 1 h; in the data active = inhibition above about 40%
Myeloid diff CP1 = compounds promoting myeloid differentiation. 2,300 tested, 2% active. shares compounds with Myeloid diff 2. ER-HoxA9 myeloid progenitors, GFP/Mac1 double-positive flow. calls only;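 active = share of green or green-and-red cells above 9 and 9% in run 1 or 4 and 3% in run 2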
GFP autofluor = compound fluorescence in myeloid differentiation counter-screen. shares compounds with Myeloid diff 2. ER-HoxA9 myeloid progenitors, no estrogen, GFP autofluorescence flow cytometry; vehicle wells 0%, positive control 100%. fluorescence response, % (concentration not given with the values). 2,300 tested, 7.4% active. AID 651707;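 active = over 5% cells positive for green fluorescent reporter, or over 2% positive for both it and APC stain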;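 note: range taken on the double positive population between DMSO and positive control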
Exocytosis CP01 = lytic granule exocytosis inhibition | shares compounds with Exocytosis inh | TALL-104 cells, LAMP-1 externalization, flow cytometry; stimulated with PMA plus thapsigargin | inhibition, % at 10 µM | 1,500 tested, 11% active | AID 651954; in the data active = inhibition above about 60%;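 note: 0% = stimulated vehicle wells and 100% = unstimulated wells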
* marks the source's active call; other numbers are inactive results; i = inactive; ? = inconclusive; . = no result given; + = active, no number. A selection: hits, their analogues and other compounds. The true share with any hit is near 3.3%.

SMILES	Arr AP2 block	ABCB6 inh MLPCN	Exocytosis inh	Myeloid diff 2	CendR NRP1 mod	ATG4B inhibitor	Myeloid diff CP1	GFP autofluor	others
Oc1ccc2c3c1O[C@H]1c4oc5ccccc5c4C[C@@]4(O)[C@@H](C2)N(CC2CC2)CC[C@]314	29.6	95.0	0.3	i	3.3	-6.1	.	.
COC(=O)C1=C(c2cccc(C#N)c2)C[C@@H]2CC[C@H]1N2C(=O)NC1CCCCC1	18.2	96.0	11.7	+	4.2	-5.7	i	0.0
COC1CCCCC1NCCc1ccccc1 (stereo not drawn)	18.4	101.0	-1.6	i	0.3	-0.2	.	.
Cc1cccc(N2C(=O)NC(=O)/C(=C\C=C\c3ccco3)C2=O)c1	23.6	94.0	28.3	i	-98.5	-6.3	.	.
O=C1/C(=C\c2ccc(Cl)cc2Cl)N2CCC1CC2	12.7	89.0	64.8*	i	-1.0	-2.0	.	.	Exocytosis CP01=-12.0
O=c1c2ccccc2nc(/C=C/c2ccccc2O)n1-c1ccccc1O	36.7	123.0	8.0	+	-66.4	.	i	58.9*
CCc1ccc(C2=NN(CCC(=O)N3CCC4(CC3)OCCO4)C(=O)CC2)cc1	13.3	95.0	-9.8	i	-0.2	6.5	.	.
O=C(/C=C/c1ccc2c(c1)OCO2)c1c(O)n(CCC2=CCCCC2)c(=O)[nH]c1=O	-2.0	100.0	0.8	i	-115.6	-3.3	i	0.4
CCOc1ccc(N2C(=O)NC(=O)/C(=C\c3ccc(N4CCCCC4)o3)C2=O)cc1	-10.8	109.0	-4.5	i	-25.5	-1.9	.	.
C/C(=N\N=C(N)N)c1ccccc1	11.2	97.0	6.7	i	6.7	7.0	.	.
Cn1c(O)c(C=NCCCN2CCCC2=O)c(=O)n(C)c1=O	26.8	99.0	11.1	i	4.4	-7.0	.	.
COC(=O)C1=C(c2cccc(OCc3ccccc3)c2)C[C@@H]2CC[C@H]1N2C	.	95.0	2.6	i	7.2	.	.	.
O=C1NC(=S)N(c2ccc(Cl)cc2)C(=O)/C1=C/N1CCN(C(=O)c2ccco2)CC1	-4.5	100.0	-2.2	i	-105.5	4.5	i	0.4
CCOC(=O)C1CCN(/C=C2/C(=O)NC(=O)N(Cc3ccco3)C2=O)CC1	-0.9	98.0	-4.8	i	-42.7	1.4	.	.
CCOC(=O)[C@]12Cc3c(cc(OC)c(OC)c3OC)[C@H]1N(C1CCCCC1)C(=O)c1ccccc12	.	91.0	62.8*	.	12.1	.	.	.	Exocytosis CP01=5.6
Cc1cccc(C(=O)NC(Oc2ccccc2)C(Cl)(Cl)Cl)c1 (stereo not drawn)	0.7	94.0	-2.0	i	-1.1	2.6	i	2.1
COc1ccc(NC(=O)c2cn(CCC#N)nc2-c2cccc([N+](=O)[O-])c2)cc1	2.5	101.0	2.4	i	-0.8	-10.2	.	.
CCOC(=O)[C@]12Cc3cc(C)ccc3[C@H]1N(C1CCCCC1)C(=O)c1ccccc12	.	95.0	60.2*	?	9.0	.	.	.	Exocytosis CP01=9.1
COCCOC(=O)c1c(N)n(Cc2ccco2)c2nc3ccccc3nc12	2.9	103.0	-4.8	i	-32.3	0.1	i	1.7
COC(=O)C1=C(c2ccc(C(C)=O)cc2)C[C@@H]2CC[C@H]1N2C(=O)NC1CCCCC1	22.1	99.0	65.4*	i	9.6	-6.0	.	.	Exocytosis CP01=-12.6
CCN(CC)S(=O)(=O)c1ccc(C)c(NCC(=O)Nc2ccc(C#N)c(Cl)c2)c1	24.0	104.0	-1.8	+	5.2	-2.9	i	0.0
Cn1cc(C(=O)OCC(=O)NC2(C#N)CCCCC2)c2ccccc21	-1.2	97.0	-7.1	i	1.7	-1.8	.	.
COc1ccc(Oc2cc(NC(=O)c3nn(C)cc3[N+](=O)[O-])cc([N+](=O)[O-])c2)cc1	4.4	96.0	-0.7	i	7.6	-4.6	i	0.3
Cc1ccc(N2C(=O)NC(=O)/C(=C\c3ccoc3)C2=O)cc1	9.7	96.0	1.5	i	-104.7	1.0	.	.
CCC1=Nc2cc(C(=O)N3CCC4(CC3)OCCO4)ccc2Sc2ccc(C)cc21	13.8	102.0	-0.2	i	-2.8	2.6	.	.
SMILES	Arr AP2 block	ABCB6 inh MLPCN	Exocytosis inh	Myeloid diff 2	CendR NRP1 mod	ATG4B inhibitor	Myeloid diff CP1	GFP autofluor	others
CN1CC(C(=O)c2cccc(C(F)(F)F)c2)C(c2ccc(Cl)cc2)C1 (stereo not drawn)	3.2	99.0	6.3	i	1.2	-6.9	.	.
CCOC(=O)[C@]12Cc3cc(Cl)ccc3[C@H]1N(Cc1ccccc1)C(=O)c1ccccc12	-2.9	95.0	87.1*	i	7.9	-1.4	.	.	Exocytosis CP01=-3.3
C=CCN1C(=O)C2(C(C(=O)OCC)=C(N)Oc3ccccc32)c2c1c1ccccc1oc2=O (stereo not drawn)	8.2	91.0	15.1	i	43.7*	-10.8	i	0.0
CCCCCCn1c(O)c(C=Nc2ccccc2N2CCOCC2)c(=O)[nH]c1=S	3.4	138.0	-0.2	i	-48.7	-10.3	i	0.0
C=C1C[C@]2(O)[C@@]3(C)CCC(=O)C(C)(C)C3=C(O)C(=O)[C@@]2(C)[C@@H]2C(=O)O[C@@](C)(C(=O)OC)C(=O)[C@@]12C	10.3	101.0	0.1	+	-8.0	-15.1	i	0.0
COc1ccc(-n2c(-c3ccccc3Br)nc3ccccc3c2=O)cc1	-2.6	99.0	0.2	i	-1.2	6.2	.	.
COc1ccc2c(c1OC)CN1CCc3cc4c(cc3C1C2)OCO4 (stereo not drawn)	-7.2	110.0	37.6	i	3.5	2.0	i	0.3
Cc1cc(N2CCCC2)ccc1C=C(C#N)C#N	1.1	106.0	0.2	+	135.3	-9.1	i	3.7
CC(C)OC(=O)c1c(N)n(Cc2ccco2)c2nc3ccccc3nc12	43.9	101.0	-5.1	i	-21.9	-11.9	.	.
Cc1nc2ccccc2c(=O)n1-c1cccc(C(F)(F)F)c1	2.7	102.0	-1.9	i	-3.4	-10.3	.	.
CCCN1CCc2cccc3c2[C@H]1Cc1ccc(O)c(O)c1-3	19.7	102.0	101.1*	i	19.9	-4.9	.	.	Exocytosis CP01=26.9
Cn1c(=O)n(CC(=O)N2CCC3(CC2)OCCO3)c(=O)c2ccccc21	8.2	95.0	7.4	+	8.1	4.1	i	0.0
COC(=O)C1=C(c2cc3ccccc3s2)C[C@@H]2CC[C@H]1N2C(=O)NC1CCCCC1	2.3	98.0	-5.9	i	4.6	11.2	+	0.3
CC1(C)C(c2ccccc2)=NC(c2cccnc2)N1O (stereo not drawn)	12.0	91.0	-0.7	+	-4.3	-10.9	i	0.0
